Compound activity deposited in PubChem BioAssay by several laboratories.
TMEM16A inh: blocks the mouse calcium-activated chloride channel TMEM16A | Q8BHY3 | HEK293 TMEM16A/YFP iodide influx fluorescence, ionomycin | normalized B-score (activity score, 25-100; higher = stronger inhibition) at 10 µM | 310,000 tested, 1.2% active | AID 588511;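 active = ratio plate-corrected score three or more library SD toward inhibition, starting fluorescence score within five deviations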;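 note: score derived from kinetic fluorescence span divided by baseline fluorescence per well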
Apaf1 inhib: blocks human Apaf-1 apoptosome activity | O14727 | AID 489030 | reconstituted apoptosome caspase-3 activity, DEVD-Rh110 fluorescence | inhibition, % at 20 µM | 330,000 tested, 0.71% active; active = inhibition of at least 40% at 20 µM
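Assay system: Apoptosome proteins | Medium: pH 7.5 Hepes buffer with CHAPS, BSA, DTT | Also added: Cytochrome c and DEVD-Rh110 substrate | Times: 30 min plus 50 min, RT | Detection: Rhodamine 110 fluorescence at Ex 480/Em 540 nm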
FID counter: fluorescent intercalator displacement, NS3 helicase counter-screen; 290,000 tested, 0.17% active; inhibition, % at 7.9 µM; DNA fluorescent intercalator displacement, fluorescence; AID 1845; in the data active = inhibition above about 37%;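 note: higher means more ethidium bromide displaced from hairpin DNA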
ANO1 activ: activators or potentiators of mouse TMEM16A chloride channel. 340,000 tested, 0.3% active. B-score at 10 µM. HEK293 TMEM16A/YFP-H148Q/I152L, iodide quench fluorescence; active compounds read low. AID 623877. Q8BHY3;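 active = fluorescence-ratio B-score plate-corrected deviation score at least 3 library SD below zero, with starting fluorescence score within 5 deviations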;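 note: channel opened by trigger with iodide after compound preincubation; score built on the fluorescence ratio of max minus min over baseline; more negative score means more quench and so TMEM16A activation or potentiation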
UBC13 polyUb: blocks human UBC13 polyubiquitin chain formation. 330,000 tested, 0.47% active. TR-FRET. inhibition, % at 20 µM. P61088; in the data active = inhibition above about 45%, passing the limit was not always enough
Casp3 counter: caspase-3 inhibition (UBC13 counter-screen) | shares compounds with UBC13 polyUb | Recombinant caspase-3, Caspase-Glo 3/7 luminescence, 60 min | inhibition, % at 20 µM | 1,400 tested, 4% active | AID 488856;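 active = mean inhibition across replicates above about 26%, limit read from the data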
UBC13 confirm: human UBC13 polyubiquitin inhibition, confirmed; inhibition, % at 10 µM; shares compounds with UBC13 polyUb; UBC13 polyubiquitination, TR-FRET, biochemical; 1,400 tested, 68% active; in the data active = inhibition above about 45%
Of the large screens only hits and unclear results are named; the others gave an inactive call (follow-up assays come after a bar, where shown). Shown are actives, neighbours in structure and some others; about 2.4% of the full set was active somewhere.

O=C(COC(=O)c1ccc([N+](=O)[O-])cc1Cl)Nc1cccnc1Cl	none (no result: FID counter)
Cc1ccsc1/C=C1\Oc2cc(OCC(=O)c3ccccc3)ccc2C1=O	none
CN(CCO)CCC(=O)NC1(C)CS(=O)(=O)CC1S(=O)(=O)O (configuration not stated)	none
Cc1ccc(S(=O)(=O)N2CCC(C(=O)O)CC2)cc1	none
COc1ccc([N+](=O)[O-])cc1N(CC(=O)N1CCN(Cc2ccccc2)CC1)S(C)(=O)=O	none
CCCCCc1cc(=O)oc2c(C(CCN3CCCCC3)c3cc(OC)c(OC)c(OC)c3)c(OC)cc(OC)c12 (configuration not stated)	UBC13 polyUb 81 (no result: FID counter) | Casp3 counter inactive | UBC13 confirm 46
O=[N+]([O-])c1ccc(-c2ccc(/C=N/Nc3nc(NCc4ccccc4)nc(N4CCOCC4)n3)o2)cc1	none
O=C1CC(c2ccc(F)cc2)C(n2cncn2)C(O)=C1C1NCCc2ccccc21 (configuration not stated)	UBC13 polyUb 53.5 | Casp3 counter inactive | UBC13 confirm inactive
COc1ccccc1N(CC(=O)NCCSCc1ccc(C)cc1)S(=O)(=O)c1ccccc1	none
c1coc(-c2nc(-c3ccco3)c(-c3ccco3)nc2-c2ccco2)c1	Apaf1 inhib 63.4, UBC13 polyUb 76.6 | Casp3 counter inactive | UBC13 confirm 63.9
C#CCOCCOCCOCCNc1nc(N2CCN(C(=O)CCCCCCCCCCNC(=O)[C@H](CCCCN)n3cc(CCCC(=O)O)nn3)CC2)nc(N2CCN(C(=O)CCCCCCCCCCNC(=O)[C@H](CCCN=C(N)N)n3cc(C[C@@H](C)CC)nn3)CC2)n1	TMEM16A inh 100, Apaf1 inhib 76.2, ANO1 activ -15.9, UBC13 polyUb 123.1 (no result: FID counter) | Casp3 counter inactive | UBC13 confirm 126.2
CCCCN1CCc2c1nc1ccc(Br)cc1c2N	UBC13 polyUb 55 | Casp3 counter inactive | UBC13 confirm inconclusive
COc1ccc(C)cc1Nc1n[n+](-c2ccccc2)c(-c2ccc(OC)c(OC)c2OC)s1	UBC13 polyUb 47.9 | Casp3 counter inactive | UBC13 confirm inactive
COc1cccc(NC(=O)CN(C)C(=O)CCCc2nc3ccccc3s2)c1	none (no result: FID counter)
CCOC(=O)c1c(CN2CCCCC2)oc2ccc(O)cc12	UBC13 polyUb 53 | Casp3 counter inactive | UBC13 confirm 54
O=C(CCn1cnc(-c2ccccc2)c1-c1ccccc1)N/N=C/c1ccc(O)cc1	none
COc1ccc(CNC(=O)COC(=O)Cc2ccc(Cl)cc2Cl)cc1	none
CCN(CC)CCN(C(=O)c1ccc2c(c1)CCCC2)c1nc2c(C)cccc2s1	none
C1=C(c2ccccc2)Nc2ccccc2N=C1c1ccccc1	none
CC(=O)Nc1ccc(S(=O)(=O)NNC(=O)C(=O)NNc2ccccn2)cc1	UBC13 polyUb 58 | Casp3 counter inactive | UBC13 confirm 95
COc1ccc2nc3oc(C(=O)NC4CCN(Cc5ccccc5)CC4)cc3cc2c1	UBC13 polyUb 58.5 | Casp3 counter inactive | UBC13 confirm inactive
CCOC(=O)c1c(C(C)(C)C)oc2ccc(O)cc12	UBC13 polyUb 55 | Casp3 counter inactive | UBC13 confirm 54
COCc1cc(=O)[nH]c(Nc2nc3ccccc3o2)n1	UBC13 polyUb 81 | Casp3 counter 43 | UBC13 confirm 81
CCOCCCN1CN(S(=O)(=O)c2ccc(Cl)cc2)c2nc3ccccc3nc21	none
Cc1cc(Oc2cc(N)cc([N+](=O)[O-])c2)ccc1Cl	none
Cc1ccc(COC(=O)c2cc(S(=O)(=O)N3CCOCC3)ccc2C)cc1	none (no result: TMEM16A inh, FID counter)
CCn1c(O)c(N=NC(=S)NCC2CCCO2)c2ccccc21 (configuration not stated)	UBC13 polyUb 77 | Casp3 counter inactive | UBC13 confirm 95
Cc1cc(NC(=O)COC(=O)[C@@H]2CCCN2C(=O)c2cccs2)no1	none (no result: TMEM16A inh, Apaf1 inhib, FID counter, UBC13 polyUb)
O=C(O)c1ccccc1C(=O)NCCc1c(C(=O)O)[nH]c2ccc(F)cc12	none
c1ccc(-c2nnc(CN3CCN(c4ccccc4)CC3)o2)cc1	none
CC(C)(C)c1nnc(NS(=O)(=O)c2cc(Cl)ccc2Cl)s1	none
Cc1ccc(-c2nnc3c(C(F)(F)F)nc4ccccc4n23)cc1	UBC13 polyUb 52 | Casp3 counter inactive | UBC13 confirm inconclusive
S=c1[nH]nc(-c2cc(-c3ccccc3)n[nH]2)n1/N=C/c1ccccc1	none
COc1cc(C(=O)Nc2ccc(Cl)c(C(F)(F)F)c2)cc(OC)c1OC	none
